Calls of active or inactive are those of the source. No cut-off for these calls is given here.

By IC50 is commonly meant the midpoint of a concentration-inhibition curve.

The subject of one assay is Modoc virus. As to the kind of experiment: Antiviral activity against Modoc virus-infected HeLa-H1 cells. The assay is classed as functional, organism-based.
A further assay has as its system Murine hepatitis virus. Briefly: Antiviral activity against mouse hepatitis virus-infected NCTC clone-1469 cells. It counts as functional, organism-based. Summed up: (§1)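 Cells were seeded at about 50 000/well and infected 24 h later at MOI 0.1 or less, with drug added alongside. Once infectivity was evident, cells were washed and stained with methylene blue/carbol fuchsin in methanol for 10 min at room temperature.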

In assay [1] the test system is California encephalitis virus. As to the kind of experiment: Antiviral activity against California encephalitis virus-infected Vero cells. The assay is classed as functional, cell-based.
Assay [2] has as its system Human alphaherpesvirus 2. Briefly: Antiviral activity against HSV2-infected Vero cells. It counts as functional, organism-based.
A further assay relates to San Angelo virus. Briefly: Antiviral activity against San Angelo virus-infected Vero cells. The assay is classed as functional, organism-based.
The nature of assay [3]: Selectivity ratio, IC50 for vaccinia virus-infected Vero cells to IC50 for inhibition of IgE production in antigen-sensitized BALB/c mouse spleen cells. It counts as functional.
Assay [4] in a line: Selectivity ratio, IC50 HSV2-infected Vero cells to IC50 for inhibition of IgE production in antigen-sensitized BALB/c mouse spleen cells. The assay is classed as functional.
The test system of the next assay is Simian virus 40. As to the kind of experiment: Antiviral activity against SV40-infected Vero cells. The assay is classed as functional, organism-based. The conditions noted are these: Betapolyomavirus macacae. Summed up: as §1
The nature of assay [5]: Inhibition of IgE production in antigen-sensitized BALB/c mouse spleen cells. It counts as functional, tissue-based.
Assay [6] deals with Vesicular stomatitis virus. As to the kind of experiment: Antiviral activity against VSV-infected Vero cells. It counts as functional, organism-based.
For a further assay, the system named is Enterovirus. As to the kind of experiment: Antiviral activity against Rhinovirus-infected HeLa-H1 cells. It counts as functional, organism-based.
A further assay concerns Vaccinia virus. As to the kind of experiment: Antiviral activity against Vaccinia virus-infected Vero cells. It counts as functional, organism-based, Orthopoxvirus vaccinia.
Assay [7] deals with Human alphaherpesvirus 2. As to the kind of experiment: Antiviral activity against HSV2 MS-infected IAF/HA-HO guinea pig assessed as suppression of vesicle formation at 2% applied topically four times a day for 3 days. The assay is classed as functional, organism-based. Summed up:
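Six hairless guinea pigs were each inoculated at three back sites with HSV-2 MS strain. Sites received drug at 2% in vehicle, vehicle alone, or nothing, rotated between sites so each animal was its own control. Vehicle was 38% Gelucire 44/14, 38% PEG 400, 10% Tween 80 and 10% N-methylpyrrolidinone. Dosing was topical, four times daily at about 2.5 h intervals. Vesicle formation was assessed on day 4 after inoculation.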

[8] abbreviates: California encephalitis virus, Vero.

As to `CC(=O)OC1C2CC3CC1CC(C(=O)Nc1ccc(-c4nc5cc(C(=O)Nc6ccccn6)ccc5[nH]4)cc1)(C3)C2` (centres undefined), the IC50 in the assay with Modoc virus was 200 nM; with Murine hepatitis virus (Murine coronavirus) it was greater than 600 nM; in assay [1] (setting [8]) it was 130 nM; with Human alphaherpesvirus 2 [2] (Human alphaherpesvirus 2, Vero), 1000 nM; with San Angelo virus (San Angelo virus, Vero), 60 nM; in the assay on Simian virus 40, greater than 2000 nM. Further, the IC50 in assay [5] (Mus musculus, BALB/c, Spleen) was 10 nM; in assay [6], greater than 2000 nM; with Enterovirus (Enterovirus, HeLa H1), 200 nM; in the assay with Vaccinia virus (Orthopoxvirus vaccinia, Vero), 1500 nM. Further, the “Ratio IC50” value in assay [3] and in [4] was greater than 100 each time.

As to `O=C(Nc1ccccn1)c1ccc2[nH]c(-c3ccc(NC(=O)C45CC6CC(CC(C6)C4)C5)cc3)nc2c1` (stereo in doubt; 1d), the IC50 amounted to 30 nM with Murine hepatitis virus; 200 nM in [1] (vero); 300 nM in the assay with Human alphaherpesvirus 2 [2] (vero); 200 nM in the assay on San Angelo virus (vero); 12 nM in assay [5]; 200 nM in the assay with Enterovirus (hela-h1). In addition, half-maximal inhibition in the assay with Vaccinia virus (vero) (IC50) required 300 nM. Besides, the “Ratio IC50” value in [3] and in assay [4] was 25 throughout.

For `O=C(Nc1ccc(-c2nc3cc(NC(=O)C45CC6CC(CC(C6)C4)C5)ncc3[nH]2)cc1)C12CC3CC(CC(C3)C1)C2`, the IC50 in the assay on Modoc virus is 20 nM; in the assay on Murine hepatitis virus (Murine coronavirus), 8 nM; in assay [1] (setting [8]) it was 6 nM; in the assay on Human alphaherpesvirus 2 [2] (Human alphaherpesvirus 2, Vero), 5 nM; in the assay with San Angelo virus (San Angelo virus, Vero) it was 6 nM; in the assay with Simian virus 40, greater than 2000 nM. Moreover, the IC50 in assay [5] (Mus musculus, BALB/c, Spleen) is 1 nM; in assay [6], greater than 2000 nM; with Enterovirus (Enterovirus, HeLa H1) it was 10 nM; in the assay on Vaccinia virus (Orthopoxvirus vaccinia, Vero) it was 10 nM. In addition, the result in the assay on Human alphaherpesvirus 2 [7] was Active.

Consider `O=C(Nc1ccccn1)c1ccc2[nH]c(-c3ccc(NC(=O)[C@]45CC6CC(C4)[C@@H](O)C(C6)C5)cc3)nc2c1`, for which the IC50 in the assay with Modoc virus is 400 nM; in the assay with Murine hepatitis virus (Murine coronavirus), 100 nM; in assay [1] (setting [8]) it was 60 nM; with Human alphaherpesvirus 2 [2] (Human alphaherpesvirus 2, Vero), 1500 nM; in the assay with San Angelo virus (San Angelo virus, Vero), 135 nM; in the assay with Simian virus 40, greater than 2000 nM. For the same compound, the IC50 was 10 nM in assay [5] (Mus musculus, BALB/c, Spleen); greater than 2000 nM in assay [6]; 200 nM in the assay on Enterovirus (Enterovirus, HeLa H1); 1800 nM in the assay with Vaccinia virus (Orthopoxvirus vaccinia, Vero). For the same compound, the “Ratio IC50” value in assay [3] and in assay [4] was 150 each time.

The values are drawn from ChEMBL document CHEMBL1138288, “2-phenylimidazopyridines, a new series of Golgi compounds with potent antiviral activity” (J Med Chem, 2007).
